PfGluPho inh = PfG6PD (Plasmodium falciparum) enzyme inhibition | 0.78% of 350,000 active | PfGluPho enzyme, NADPH resazurin-diaphorase fluorescence | inhibition, % at 20 µM;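 active = inhibition reaching at least a set limit at 20 µM in the primary screen, cut at about 59% in these data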;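 note: 0% = DMSO wells with substrate and 100% = DMSO wells lacking glucose-6-phosphate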
HKDC1 inh = inhibitors of human hexokinase HKDC1; 0.16% of 340,000 active; Q2TB90; recombinant HKDC1, G6PDH/diaphorase resazurin coupled fluorescence; inhibition, % at 20 µM;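 active = inhibition above about 35% when tested at 20 µM, limit read from the data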;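 note: plate controls were DMSO wells with enzyme for no effect and DMSO wells lacking enzyme for full effect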
Target sequence (Q2TB90 whole entry, looked up): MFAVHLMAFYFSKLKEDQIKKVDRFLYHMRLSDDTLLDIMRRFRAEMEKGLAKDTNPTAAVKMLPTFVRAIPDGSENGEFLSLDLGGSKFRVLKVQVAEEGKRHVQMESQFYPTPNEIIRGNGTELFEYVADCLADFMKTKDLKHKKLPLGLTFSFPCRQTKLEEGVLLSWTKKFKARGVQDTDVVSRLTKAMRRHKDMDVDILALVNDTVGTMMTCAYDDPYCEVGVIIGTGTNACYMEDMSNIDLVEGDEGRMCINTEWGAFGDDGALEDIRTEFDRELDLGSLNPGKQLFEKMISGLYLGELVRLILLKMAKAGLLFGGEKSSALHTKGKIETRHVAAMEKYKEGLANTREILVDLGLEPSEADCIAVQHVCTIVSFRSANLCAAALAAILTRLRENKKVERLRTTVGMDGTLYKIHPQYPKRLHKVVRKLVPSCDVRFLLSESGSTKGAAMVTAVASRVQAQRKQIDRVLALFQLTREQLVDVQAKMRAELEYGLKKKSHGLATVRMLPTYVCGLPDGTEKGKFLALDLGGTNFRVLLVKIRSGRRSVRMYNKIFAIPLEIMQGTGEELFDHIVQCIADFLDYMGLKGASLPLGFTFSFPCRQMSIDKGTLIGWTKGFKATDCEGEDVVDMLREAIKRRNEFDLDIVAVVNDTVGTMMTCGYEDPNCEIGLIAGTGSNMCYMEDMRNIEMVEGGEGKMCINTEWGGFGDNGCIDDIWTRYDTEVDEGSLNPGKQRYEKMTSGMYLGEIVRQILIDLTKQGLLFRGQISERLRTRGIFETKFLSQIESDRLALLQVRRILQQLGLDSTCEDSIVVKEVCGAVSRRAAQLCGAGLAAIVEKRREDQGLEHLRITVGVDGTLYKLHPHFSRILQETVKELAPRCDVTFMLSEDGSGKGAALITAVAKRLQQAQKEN
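Test system: recombinant HKDC1 (HK5) hexokinase enzyme, produced in-house; Amount: enzyme 5 µg/mL final; Buffer or medium: Tris pH 8.0 buffer with MgCl2, Tween-20, BSA, BME; Reagent: glucose and ATP substrates; Doses: 20 µM test compound, 1% DMSO; Incubation: 90 min reaction incubation at room temperature, dark; Detection: resorufin fluorescence at 613 nm.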
G6PDH counter = inhibits Leuconostoc G6PDH, flagging false hits in G6PDH-based assays | AID 1020 | Purified L. mesenteroides G6PDH, diaphorase/resazurin coupled fluorescence, 45 min | inhibition, % at 5 µM | 0.12% of 200,000 active; in the data active = inhibition above about 50%
Diaph inh CS = inhibits diaphorase or chemically oxidizes, flagging diaphorase assay artifacts. diaphorase resazurin-to-resorufin fluorescence, NADH, 16 min; bacterial (C. kluyveri) enzyme, not human. inhibition, % at 20 µM. 0.69% of 190,000 active;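 active = primary screen inhibition at 20 µM above a set limit, cut at about 50% in these data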;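 note: plate controls were DMSO with full reaction for no effect and wells lacking NADH for full effect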
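controls = No-NADH positive control and DMSO neutral control | system = Clostridium kluyveri diaphorase enzyme | timing = reaction incubation of 16 min at room temperature | signal = resorufin fluorescence 544/590 nm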
TbHK1 inh = blocks Trypanosoma brucei hexokinase 1 activity. recombinant TbHK1, G6PDH-coupled NADH A340. inhibition, % at 10 µM. 0.11% of 220,000 active. AID 1430;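 active = inhibition of 50% or more in the single-dose primary screen; inactive = inhibition below 50%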
PfGluPho conf = confirmation of Plasmodium falciparum G6PD inhibitors. 34% of 2,400 active. shares compounds with PfGluPho inh. inhibition, % at 20 µM. recombinant PfGluPho, NADPH-diaphorase-resazurin fluorescence;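 active = inhibition of at least 50% at 20 µM in any single replicate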;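 note: 0% = DMSO with substrate and 100% = DMSO lacking glucose-6-phosphate substrate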
Diaph ctr 10uM = inhibits diaphorase or oxidizes, flagging false PfG6PD hits; shares compounds with PfGluPho inh; diaphorase-coupled resazurin reduction, fluorescence, NADPH 10 uM; inhibition, % at 20 µM; 39% of 820 active; AID 504862;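 active = average inhibition reaching 50% or more with the compound at 20 µM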;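 note: resorufin red fluorescence formed as diaphorase reduces resazurin using NADPH; 0% = DMSO with enzyme and 100% = DMSO without enzyme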
Diaph ctr 30uM = diaphorase inhibition or oxidation at 30 uM NADPH. shares compounds with PfGluPho inh. Diaphorase/resazurin coupled assay, resorufin fluorescence. inhibition, % at 20 µM. 29% of 820 active;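 active = inhibition averaging 50% or more, tested at 20 µM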;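 note: 0% = DMSO with enzyme and 100% = DMSO wells lacking diaphorase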
* marks the source's active call; other numbers are inactive results; x = not tested or not shown. Compounds with a hit are over-represented: about 1.3% of the library has one in this group of screens.

SMILES | PfGluPho inh | HKDC1 inh | G6PDH counter | Diaph inh CS | TbHK1 inh | PfGluPho conf | others
COc1cccc(-n2cc(CN(C)C(=O)C3CCC(=O)N(C4CC4)C3)cn2)c1 (centres undefined) | -10 | x | x | x | x | x
COc1ccc(C[C@@H]2OC3(C=CC(=O)C=C3)O[C@H]2Cc2ccc(OC)cc2)cc1 | 62* | 32 | x | x | x | 20
C/C(Cn1nnc([N+](=O)[O-])n1)=N\NC(=O)c1ccccc1O | 67* | 11 | x | x | -28 | 75* | Diaph ctr 10uM=31;Diaph ctr 30uM=34
Fc1ccc(-c2nc3ccc(Br)cn3c2Cc2ccccc2)cc1 | 67* | x | x | x | x | -12
c1ccc(Cc2nnc(N3CCCCC3)c3ccccc23)cc1 | 12 | 6 | -7 | 6 | -2 | x
O=S(=O)(Nc1ccccc1N1CCCC1)c1ccccc1C(F)(F)F | 16 | x | x | x | x | x
Cc1cccc2cc(C(c3nnnn3CC3CCCO3)N3CCCC4(CCCCC4)C3)c(=O)[nH]c12 (centres undefined) | x | x | 6 | 31 | 3 | x
O=S(=O)(Nc1ccccc1-c1ccccc1)c1ccccc1 | 59 | 3 | x | x | x | x
CC1(C)CC2(CC(c3ccccc3F)c3ccc(O)c(O)c3O2)NC(=S)N1 (centres undefined) | 66* | 8 | 29 | 68* | -3 | 70* | Diaph ctr 10uM=23;Diaph ctr 30uM=13
Cc1cc(C(=O)CSc2nnc(-c3cccs3)o2)c(C)n1-c1ccccc1 | 79* | 4 | -35 | 29 | 6 | 43
O=C(Cn1nc(-c2ccc(Cl)cc2)c2ccccc2c1=O)NN1CCOCC1 | -14 | -4 | x | x | -7 | x
O=C(CSc1nnc(Cc2cc(=O)[nH]c(=O)[nH]2)n1-c1ccccc1)N1CCCCC1 | 26 | -3 | 1 | 12 | -5 | x
COc1ccc(S(=O)(=O)Nc2c(C(=O)O)[nH]c3ccc(OC)cc23)c(OC)c1 | 67* | 14 | x | x | x | 4
CC(=O)N1CCc2c(sc(NC(=O)c3ccc([N+](=O)[O-])o3)c2C#N)C1 | 60* | 6 | 1 | 26 | -5 | 13
N=c1n(CCN2CCOCC2)c2ccccc2n1CC(=O)c1cccc([N+](=O)[O-])c1 | 75* | 7 | x | x | x | -6
C/C(=N\O)C1(C)N(O)C(C)(C)C(c2ccc(F)cc2)=[N+]1[O-] (centres undefined) | -12 | -9 | 2 | 12 | -3 | x
O=C(/C=C/c1ccoc1)c1ccccc1O | -11 | -1 | 6 | 20 | 26 | x
CCc1ccc(N2CN(Cc3ccco3)CNC2=S)cc1 | 1 | -6 | x | x | -5 | x
N#C/C(C(=O)Nc1ccc(Cl)cc1)=C(/S)Nc1ccccc1 | 95* | 10 | x | x | x | 83* | Diaph ctr 10uM=-18;Diaph ctr 30uM=-3
COc1ccc(OC)c(S(=O)(=O)Nc2ccc(O)c3ccccc23)c1 | 37 | 27 | -1 | 14 | -4 | x
O=C(Nc1ccc(Cl)cc1)C1C2CCCCC21 (centres undefined) | 21 | 4 | x | x | x | x
CC(Nc1ccc(N2CCOCC2)cc1)C(=O)N1c2ccccc2CC1C (centres undefined) | 69* | 10 | x | x | -15 | -9
Nc1ccc(N2CCN(c3ccccc3)CC2)c(F)c1 | 11 | -6 | 12 | 14 | -3 | x
O=C(c1cc(COc2ccc(F)c(F)c2)on1)N1CCSCC1 | 6 | 7 | x | x | x | x
Nc1[nH]c(=O)[nH]c(=O)c1N=Cc1ccccc1 | 131* | -25 | x | x | x | 98* | Diaph ctr 10uM=16;Diaph ctr 30uM=3
SMILES | PfGluPho inh | HKDC1 inh | G6PDH counter | Diaph inh CS | TbHK1 inh | PfGluPho conf | others
Cc1ccc(C(=O)CC2(O)C(=O)N(Cc3ccccc3Cl)c3ccccc32)o1 (centres undefined) | -4 | -6 | 9 | 10 | 0 | x
Cc1cc(C)nc(SSc2nc(C)cc(C)n2)n1 | 65* | -2 | x | x | x | 64* | Diaph ctr 10uM=-5;Diaph ctr 30uM=-14
CCC1(CC)Cc2ccccc2C(N)=C1C#N | 61* | 2 | 4 | 22 | 0 | 49* | Diaph ctr 10uM=50*;Diaph ctr 30uM=36
COc1ccc(C)cc1NC(=O)c1ccc(NS(=O)(=O)c2cccc3cccnc23)cc1 | 0 | -1 | x | x | -12 | x
CCOC(=O)C1=C(COC(=O)/C=C/c2cc(Br)ccc2F)NC(=O)NC1C (centres undefined) | -5 | 2 | x | x | x | x
COc1ccc(C2CC(=O)N3CN(c4ccc(C)c(Cl)c4)CSC3=C2C#N)cc1OC (centres undefined) | 59* | 17 | 18 | 60* | -28 | 3
Oc1c(C(c2cccs2)N2CCN(c3ccccc3)CC2)ccc2cccnc12 (centres undefined) | x | x | 10 | 38 | -6 | x
O=C(COC(=O)CCSc1ccccc1)Nc1ccccc1Br | 8 | 4 | x | x | x | x
C=CCN1C(=O)c2ccccc2NC1c1ccc(Br)s1 (centres undefined) | 2 | 1 | x | x | x | x
Cc1ccc2nc(SC(C)C(=O)NC3CCCc4ccccc43)[nH]c2c1 (centres undefined) | 76* | 5 | -8 | 15 | -1 | 44
CCCCCCn1cc(C(=O)O)c(=O)c2cc(F)c(N3CCN(C(=O)OCC)CC3)cc21 | -2 | -2 | x | x | x | x
CC[n+]1c(/C=C2\C=C(C)CC(C)(C)C2)sc2ccccc21 | 61* | -6 | 2 | 31 | -11 | 3
Cn1cc(S(=O)(=O)CC(=O)Nc2ccc(Br)cc2)c2ccccc21 | 87* | 2 | 10 | 17 | 4 | 39
CCOC(=O)c1cc(C#N)c(SCc2cccc3ccccc23)nc1C | 0 | -2 | 0 | 17 | -14 | x
Cc1cc(O)c2c(c1)C(=O)c1cccc(O)c1C2=O | x | x | 24 | 30 | 3 | x
N=C(N)c1ccc(N=Nc2c(O)ccc3c2[nH]c2ccccc23)cc1 | 78* | 32 | x | x | x | 20
Cn1c2ccccc2c(=O)c2cc(C#Cc3cccc(N)c3)ccc21 | 62* | 0 | x | x | x | 21
Cc1c2ccncc2cc2c1[nH]c1ccccc12 | 72* | 3 | x | x | x | 18
CCn1c(N)c(C(=O)NCC2CCCO2)sc1=S (centres undefined) | 61* | -18 | 3 | -7 | -38 | 40
CC1CCN(c2ccc(NC(=O)Cc3ccccc3)cc2)CC1 | 11 | -9 | 11 | 14 | 5 | x
Cc1ccc(C(=O)COC(=O)CNC(=O)CNC(=O)c2ccc(C)cc2)cc1 | -5 | -7 | 15 | -6 | 2 | x
CCCCCCCCCC(=O)O | -24 | -5 | x | x | x | x
COc1ccc(C)cc1Nc1n[n+](-c2ccccc2)c(-c2c(OC)ccc3ccccc23)s1 | 115* | 9 | x | x | x | 75* | Diaph ctr 10uM=69*;Diaph ctr 30uM=50
Cc1nc2c(=O)[nH]c(=S)n(C)c2nc1C | 65* | -20 | 5 | 2 | -22 | 35
CC1(OC(=O)C2CCCC2)C(=O)C=C2C=C(c3ccsc3)N(C3CC3)C=C2C1=O (centres undefined) | 80* | 21 | x | x | -30 | 28
